From PubChem
HEK293 NFkB inh: lowers PMA/ionomycin-induced NF-kB signal in HEK293 cells | HEK-293 NF-kB luciferase reporter, luminescence | hit rate 0.21% among 62,000 | inhibition, % at 3 µM;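 active means inhibition above the mean of all tested compounds plus 3 SD, cut at about 40% in these data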
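System – HEK-293 cells with stable firefly luciferase reporter driven by four HIV NF-kB elements · Doses – one dose, 3 µM · Schedule – 1 h compound pre-incubation, 16 h PMA/ionomycin at 37 °C · Technique – luminescence from luciferase substrate reagent · Measure – percent inhibition normalized per plate to DMSO and reference-inhibitor controls · Replicates – tested once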
Jurkat tox 60K: cytotoxicity toward Jurkat cells. Jurkat E6.1 viability, ATP luminescence, 48 h. inhibition, % at 4 µM. hit rate 1.2% among 56,000. AID 463;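 active means inhibition above the mean inhibition of all tested compounds plus 3 SD, cut at about 28% in these data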
TNAP act mid DEA: activators of human TNAP at intermediate phosphate acceptor | P05186 | purified TNAP, CDP-star luminescence, 100 mM DEA, 30 min; active compounds read high; scale: 0 levamisole-inhibited, 1 vehicle-only enzyme | activation factor at 20 µM | 64,000 tested, under 10 active | AID 813;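 active means activation factor of at least 2 at 20 µM, relative to controls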
Target sequence (P05186 whole entry, looked up): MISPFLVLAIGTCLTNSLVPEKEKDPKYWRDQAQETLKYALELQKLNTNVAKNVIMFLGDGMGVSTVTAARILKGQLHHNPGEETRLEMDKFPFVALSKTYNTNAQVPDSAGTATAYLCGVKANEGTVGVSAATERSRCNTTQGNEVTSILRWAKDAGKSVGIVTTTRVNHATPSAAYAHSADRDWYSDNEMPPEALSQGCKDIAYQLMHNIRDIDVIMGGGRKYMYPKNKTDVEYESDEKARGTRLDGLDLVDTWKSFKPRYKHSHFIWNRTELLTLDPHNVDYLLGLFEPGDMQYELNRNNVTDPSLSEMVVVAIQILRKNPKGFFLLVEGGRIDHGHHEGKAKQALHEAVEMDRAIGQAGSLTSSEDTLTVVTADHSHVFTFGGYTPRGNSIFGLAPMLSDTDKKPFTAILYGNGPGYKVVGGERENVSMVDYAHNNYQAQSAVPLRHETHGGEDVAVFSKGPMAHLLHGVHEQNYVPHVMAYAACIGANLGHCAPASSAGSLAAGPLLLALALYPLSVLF
MMP13 inh: inhibitors of human MMP13; P45452; MMP-13 fTHP FRET cleavage, Mca fluorescence; inhibition, % at 4 µM; hit rate 0.07% among 65,000; AID 570;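 active means inhibition above the mean of compound-free control plate wells plus 3 SD, cut at about 14% in these data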
Calb biofilm kill: kills Candida albicans biofilms; inhibition, % at 6 µM; hit rate 0.14% among 85,000; C. albicans biofilm + clotrimazole, Alamar Blue;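 active means inhibition above 20%; inactive means inhibition below 20%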;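 further: preformed 24 hr biofilms exposed to compound for 48 hr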
A number is an active result; - = inactive; . = no result given. The full list was thinned out, with hits kept by preference.

SMILES | HEK293 NFkB inh | Jurkat tox 60K | TNAP act mid DEA | MMP13 inh | Calb biofilm kill
CCOC(=O)C1=C(CN2c3ccccc3CC2C)NC(=O)NC1c1ccccc1 (centres undefined) | . | . | . | . | -
COc1ccc(COC(=O)NNC(=O)c2ccccc2Cl)cc1 | . | . | . | . | -
CC(C)OCCCNc1ncnc2c1[nH]c1ccccc12 | - | 67 | - | - | -
Cc1csc(NC(=O)c2sc3nc(-c4cccs4)ccc3c2N)n1 | 54.3 | - | - | - | -
COC(=O)Cc1cc(=O)[nH]c(/N=C(/NC(=O)c2ccccc2)Nc2ccccc2C)n1 | - | - | - | - | -
CCOC(=O)Cc1csc(NC(=O)CCN2C(=O)c3ccccc3C2=O)n1 | - | - | - | - | -
Cn1cc(/C(Cc2ccccc2)=N\O)c2ccccc21 | - | 59 | - | - | -
Cc1nc2ccccn2c1C(=O)N/N=C/c1cc(C)n(-c2ccc(Br)cc2)c1C | . | . | . | . | -
CN(C(=O)c1ccno1)c1nnc(-c2ccccn2)s1 | - | - | - | - | 20.0
CC1CCCC(C)N1C(=O)CSc1nnc(COc2ccccc2)n1-c1ccccc1 (centres undefined) | . | . | . | . | -
CCOc1ccc(S(=O)(=O)N2CCN(c3ccccc3F)CC2)c2cccnc12 | . | . | . | . | -
CCn1ncc(C2=NOC(C(=O)NCc3ccc(OC)cc3)C2)c1C (centres undefined) | - | 39 | - | - | -
CCOC(=O)Nc1ccc2c(c1)N(C(=O)OC)c1ccccc1CC2 | - | 65.9 | - | - | .
CSc1nnc(-c2sc3cc(C(F)(F)F)cnc3c2-c2cccnc2)n1C | . | . | . | . | 54
CCOC(=O)CSC1=C(C#N)C(c2ccc(Cl)cc2)CC(=O)N1 (centres undefined) | - | - | - | - | -
COc1ccc(Cl)cc1NC(=O)CN1CCC(n2nnc3ccccc32)CC1 | - | - | - | - | -
COc1cc(CSc2nnnn2-c2ccc(C)cc2)cc(OC)c1OC | 44 | 89 | - | - | -
COc1ccc(-c2coc3cc(OC)cc(O)c3c2=O)cc1 | . | . | . | . | -
O=C(Cc1ccc(Br)cc1)OCC(=O)c1ccc2c(c1)OCCO2 | . | . | . | . | -
COc1cc2c(=O)n(-c3ccc(C)cc3)c(=O)n(CC(=O)c3ccc4c(c3)OCO4)c2cc1OC | - | - | - | - | -
Cc1ccc(CNC(=O)CCSCCC(=O)NCc2ccc(C)cc2)cc1 | . | . | . | . | -
N#CCCn1cc(/C=N/O)c(-c2ccc(-c3ccccc3)cc2)n1 | - | 43 | - | - | -
O=C1c2ccccc2CC1(Cc1ccccc1)Cc1ccccc1 | . | . | . | . | -
CN(CC1CCCO1)S(=O)(=O)c1ccc(C(=O)Nc2nc(-c3ccccn3)cs2)cc1 (centres undefined) | - | 52 | - | - | -
O=C(c1cccc(Cl)c1)N1CCN(C(=O)c2ccccc2F)CC1 | . | . | - | - | -
SMILES | HEK293 NFkB inh | Jurkat tox 60K | TNAP act mid DEA | MMP13 inh | Calb biofilm kill
CCOC(=O)CSC1=C(C#N)C(c2ccc(C)o2)CC(=O)N1 (centres undefined) | - | 99.1 | - | - | -
CCCCCN=Cc1c(C)[nH]n(-c2nc3ccccc3s2)c1=O | - | 55.9 | - | - | -
C=CCNc1nc2c(c(=O)n(C)c(=O)n2C)n1CCCCCC | - | 82.4 | - | - | .
CCCNC(=O)N1CCN(S(=O)(=O)c2ccc(C)c(C)c2)CC1 | - | - | - | - | 20
CCn1ncc(C2=NOC(C(=O)NCc3ccccc3)C2)c1C (centres undefined) | - | 93 | - | - | -
CCn1ncc(C2=NOC(C(=O)Nc3c(C)n(C)n(-c4ccccc4)c3=O)C2)c1C (centres undefined) | - | - | - | - | -
COC(=O)c1c(C)[nH]c(C(=O)CSc2ccc(Cl)cc2)c1C | . | . | . | . | -
CCOc1cc(C#N)c(NC(=O)c2cccnc2Cl)cc1OCC | . | . | . | . | -
Cc1cccc(Cn2c(NCCO)nc3c2c(=O)n(C)c(=O)n3C)c1 | - | 89.4 | - | - | -
Cc1ccc(-c2nc(CS(=O)CC(=O)NC3CCC(C)CC3)c(C)o2)cc1 (centres undefined) | - | - | - | - | -
CCOc1ccc(S(=O)(=O)Nc2cc(OC)ccc2OC)cc1 | - | 96 | - | - | -
O=C(OCCN1C(=O)c2ccccc2C1=O)c1ccco1 | . | . | . | . | -
O=C(NCCC1=CCCCC1)c1ccc2c(c1)N(Cc1ccccc1)C(=O)CS2 | . | . | . | . | -
O=C(CC1CCCC1)Nc1ccc2c(c1)CCC2 | . | . | . | . | -
COCCN1Cc2cccc(C(=O)Nc3ccc4c(c3)OCCO4)c2C1=O | - | - | - | 17 | -
CCOC(=O)N1CCN(CC(=O)Nc2c(C(=O)OC)[nH]c3cc(C)ccc23)CC1 | . | . | . | . | -
CCOC(=O)N1CCC(n2c(SCC(=O)N3CCC(C)CC3)nc3ccccc3c2=O)CC1 | . | . | . | . | 24.1
Cc1nn(-c2ccccc2)c(C)c1C(=O)Nc1nnc(-c2ccco2)o1 | - | 33 | - | - | -
O=C(CSc1nc(-c2ccco2)cc(C(F)(F)F)n1)Nc1ccc2c(c1)OCO2 | - | 29 | . | - | -
CCn1c(SCC(=O)Nc2cc3oc4ccccc4c3cc2OC)nnc1-c1cccs1 | - | - | - | - | -
O=C(CCc1ccccc1)Nc1ccc(Cl)cn1 | - | 78 | - | - | -
O=C(COc1ccc(S(=O)(=O)N2CCOCC2)cc1)Nc1ccccc1C(F)(F)F | . | . | . | . | -
COc1ccc(C(=O)NC(=O)Nc2cc(C)ccn2)cc1 | 58.9 | - | - | - | -
CCOCCCN(Cc1ccco1)C(=O)c1cc2c(=O)[nH]c3ccc(C)cc3c2s1 | . | . | . | . | -
CCOC(=O)C1=C(N)n2c(s/c(=C/c3ccco3)c2=O)=C(C(=O)OC)C1c1ccco1 (centres undefined) | - | - | - | 14.2 | -
SMILES | HEK293 NFkB inh | Jurkat tox 60K | TNAP act mid DEA | MMP13 inh | Calb biofilm kill
CN(CC(=O)NCc1ccncc1)S(=O)(=O)c1ccc(F)cc1 | . | . | . | . | -
COC(=O)C1=C(NC(=O)c2cccc(C)c2)CCS1 | - | - | - | - | .
CC(C)Oc1cc(O)c2c(=O)c(-c3ccc(O)cc3)coc2c1 | - | 99 | - | - | -
Cc1cccc2sc(NC(=O)CSCc3ccccc3)nc12 | . | . | . | . | 50
COc1ccc2[nH]c3c(NCCN(C(C)C)C(C)C)ncnc3c2c1 | - | - | - | - | -
COc1ccc(C2=NOC(C(=O)NCc3ccccc3)C2)cc1 (centres undefined) | - | 45 | - | - | -
CCOC(=O)c1c(N)sc(-c2ccccc2)c1C | . | . | . | . | -
Cn1ncc2c(Nc3ccccc3Br)ncnc21 | . | . | - | - | -
CC(CN1CCCCC1)OC(=O)C(C)(c1ccccc1)c1ccccc1 (centres undefined) | . | . | . | . | -
CCSc1nnc(NC(=O)c2cccc(OCc3c(C)noc3C)c2)s1 | - | . | - | - | -
COc1cc(C(=O)Nc2cc(C)ccn2)cc(OC)c1OC | - | - | - | - | -
CN(C(=O)c1ccncc1)c1nnc(-c2ccccn2)s1 | - | - | - | - | -
Cc1onc(-c2ccccc2Cl)c1C(=O)N1CCN(c2cccc(Cl)c2)CC1 | - | 61 | - | - | -
CN1C(=O)CS(=O)c2ccc(C(=O)NCCC3=CCCCC3)cc21 (centres undefined) | - | - | - | - | 21
COc1cc(Cn2c(-c3nonc3N)nc3ccccc32)ccc1C | - | 30.7 | - | - | -
